Data as given in ChEMBL document CHEMBL3098017, “Discovery and in Vivo Evaluation of Potent Dual CYP11B2 (Aldosterone Synthase) and CYP11B1 Inhibitors” (ACS Med Chem Lett, 2013).

Key:
Rattus norvegicus [1] = test: Reduction of angiotensin 2-stimulated plasma aldosterone time-weighted average (0 to 8 hrs) in Sprague-Dawley rat at 1 mg/kg, po; format: functional; set-up: scale not given: the % may be the effect or the level left
Procedure, shortened: (§1)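 Angiotensin-II infusion in Sprague–Dawley rats (n = 3) raised baseline plasma aldosterone; oral dosing in corn starch/water or HCl (1.5 equiv of 1 N)/cornstarch/water; plasma sampled at set times; time-weighted average drug level 0–8 h; time-weighted average % fall in plasma aldosterone from baseline.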

Rattus norvegicus [2] = test: Time-weighted average (0 to 8 hrs) in Sprague-Dawley rat at 1 mg/kg, po; format: ADME, organism-based; set-up: dose 1 mg/kg, route oral; conditions: in vivo; procedure, shortened: as §1
[3] = Oral bioavailability in Sprague-Dawley rat at 1 mg/kg; format: ADME, organism-based; conditions: in vivo
Procedure, shortened: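 Sprague–Dawley rats (n = 3), oral dose in corn starch/water or HCl (1.5 equiv of 1 N)/cornstarch/water; %F calculated against a 0.3 mg/kg intra-arterial dose.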

[4] = target: T1, Cytochrome P450 11B2, mitochondrial (Homo sapiens, UniProt P19099); test: Inhibition of CYP11B2 in human NCI-H295R cells assessed as inhibition of angiotensin-2-induced aldosterone production after 24 hrs by RIA; format: cell-based
T1 sequence (P19099 whole entry): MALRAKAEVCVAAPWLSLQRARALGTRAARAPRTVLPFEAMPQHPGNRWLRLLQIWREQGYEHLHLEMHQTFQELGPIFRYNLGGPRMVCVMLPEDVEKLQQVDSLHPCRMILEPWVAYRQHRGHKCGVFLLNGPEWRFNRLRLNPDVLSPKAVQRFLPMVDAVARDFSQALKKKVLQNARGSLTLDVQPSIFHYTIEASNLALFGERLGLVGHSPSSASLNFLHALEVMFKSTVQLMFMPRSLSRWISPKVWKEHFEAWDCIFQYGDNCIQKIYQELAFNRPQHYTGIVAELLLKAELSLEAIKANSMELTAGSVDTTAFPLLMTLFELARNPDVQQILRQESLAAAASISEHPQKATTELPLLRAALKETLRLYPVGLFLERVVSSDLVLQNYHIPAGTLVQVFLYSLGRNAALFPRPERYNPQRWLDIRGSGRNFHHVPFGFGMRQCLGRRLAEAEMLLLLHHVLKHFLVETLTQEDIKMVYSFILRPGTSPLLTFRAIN

[5] = target: T1, Cytochrome P450 11B2, mitochondrial; test: Inhibition of human recombinant CYP11B2 using 11-deoxycorticosterone as substrate by cell-based assay
Aromatase = target: T2, Aromatase (Homo sapiens, UniProt P11511)
T2 sequence (P11511 whole entry): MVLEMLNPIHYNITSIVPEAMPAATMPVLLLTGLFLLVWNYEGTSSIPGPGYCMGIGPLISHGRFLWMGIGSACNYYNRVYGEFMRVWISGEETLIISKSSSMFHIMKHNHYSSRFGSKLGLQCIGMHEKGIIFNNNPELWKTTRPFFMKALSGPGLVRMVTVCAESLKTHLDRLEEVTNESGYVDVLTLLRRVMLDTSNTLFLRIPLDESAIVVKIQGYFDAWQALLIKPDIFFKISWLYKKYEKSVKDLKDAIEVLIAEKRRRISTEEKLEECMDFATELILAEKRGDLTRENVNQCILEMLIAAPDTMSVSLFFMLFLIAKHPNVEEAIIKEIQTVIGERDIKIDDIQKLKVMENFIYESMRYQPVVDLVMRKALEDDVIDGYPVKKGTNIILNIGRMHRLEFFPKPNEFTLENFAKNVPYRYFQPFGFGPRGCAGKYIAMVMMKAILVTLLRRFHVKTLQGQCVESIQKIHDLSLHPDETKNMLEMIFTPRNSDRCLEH

[6] = target: T3, Cytochrome P450 11B1, mitochondrial (Homo sapiens, UniProt P15538); test: Inhibition of human recombinant CYP11B1 using 11-deoxycortisol as substrate by cell-based assay
T3 sequence (P15538 whole entry): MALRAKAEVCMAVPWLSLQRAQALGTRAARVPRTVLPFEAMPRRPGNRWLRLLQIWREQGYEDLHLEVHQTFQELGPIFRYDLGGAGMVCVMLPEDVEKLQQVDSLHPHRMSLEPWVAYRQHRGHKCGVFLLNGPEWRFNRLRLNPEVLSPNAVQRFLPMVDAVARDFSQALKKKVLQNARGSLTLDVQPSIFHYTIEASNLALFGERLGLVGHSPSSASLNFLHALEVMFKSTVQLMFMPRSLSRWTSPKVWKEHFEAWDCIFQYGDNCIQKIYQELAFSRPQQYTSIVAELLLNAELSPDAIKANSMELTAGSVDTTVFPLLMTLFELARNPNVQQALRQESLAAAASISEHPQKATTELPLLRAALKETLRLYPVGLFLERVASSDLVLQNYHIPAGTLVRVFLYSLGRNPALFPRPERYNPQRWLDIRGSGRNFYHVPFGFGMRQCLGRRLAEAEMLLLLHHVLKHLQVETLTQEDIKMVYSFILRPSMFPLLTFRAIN

CYP19 (aromatase) = target: T4, CYP19 (aromatase) (Homo sapiens, UniProt P11511); test: Inhibition of human CYP19 at 1 uM preincubated for 10 mins followed by protein addition measured after 90 mins by fluorimetric analysis relative to control
T4 sequence (P11511 whole entry): T2 sequence (P11511 whole entry)

[7] = target: T5, Cytochrome P450 11B2, mitochondrial (Rattus norvegicus, UniProt P30099); test: Inhibition of rat recombinant CYP11B2 using 11-deoxycorticosterone as substrate by cell-based assay
T5 sequence (P30099 whole entry): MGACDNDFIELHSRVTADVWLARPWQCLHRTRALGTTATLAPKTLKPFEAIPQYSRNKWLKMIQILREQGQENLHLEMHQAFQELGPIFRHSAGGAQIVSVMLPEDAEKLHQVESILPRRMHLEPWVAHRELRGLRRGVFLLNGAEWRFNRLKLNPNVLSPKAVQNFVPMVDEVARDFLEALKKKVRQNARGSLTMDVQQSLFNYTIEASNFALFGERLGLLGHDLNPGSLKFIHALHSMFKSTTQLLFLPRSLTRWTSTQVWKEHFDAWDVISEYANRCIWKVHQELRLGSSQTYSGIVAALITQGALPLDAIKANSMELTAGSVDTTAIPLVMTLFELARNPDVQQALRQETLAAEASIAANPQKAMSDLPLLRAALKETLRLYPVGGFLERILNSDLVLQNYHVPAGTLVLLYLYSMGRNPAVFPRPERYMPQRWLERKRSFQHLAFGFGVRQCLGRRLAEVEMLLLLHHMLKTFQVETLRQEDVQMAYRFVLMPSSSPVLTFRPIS

[8] = target: T6, Cytochrome P450 11B1, mitochondrial (Rattus norvegicus, UniProt P15393); test: Inhibition of rat recombinant CYP11B1 using 11-deoxycortisol as substrate by cell-based assay
T6 sequence (P15393 whole entry): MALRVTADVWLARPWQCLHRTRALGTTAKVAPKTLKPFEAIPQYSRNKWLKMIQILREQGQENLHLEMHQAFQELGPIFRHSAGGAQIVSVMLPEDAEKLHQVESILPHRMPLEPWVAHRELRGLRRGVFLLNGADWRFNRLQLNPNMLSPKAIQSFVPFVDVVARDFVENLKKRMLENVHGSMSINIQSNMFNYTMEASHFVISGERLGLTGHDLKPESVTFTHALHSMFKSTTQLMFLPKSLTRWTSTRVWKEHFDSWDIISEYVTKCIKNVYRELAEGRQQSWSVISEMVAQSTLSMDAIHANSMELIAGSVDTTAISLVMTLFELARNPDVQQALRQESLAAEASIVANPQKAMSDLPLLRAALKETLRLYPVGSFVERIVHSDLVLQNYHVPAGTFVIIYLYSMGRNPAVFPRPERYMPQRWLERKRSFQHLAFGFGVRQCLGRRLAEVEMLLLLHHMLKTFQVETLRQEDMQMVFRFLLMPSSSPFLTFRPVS

Cytochrome P450 2D6 = Cytochrome P450 2D6 (Homo sapiens, UniProt P10635)
Cytochrome P450 2C9 = Cytochrome P450 2C9 (Homo sapiens, UniProt P11712)
Chain of Cytochrome P450 2C9 (P11712 whole entry): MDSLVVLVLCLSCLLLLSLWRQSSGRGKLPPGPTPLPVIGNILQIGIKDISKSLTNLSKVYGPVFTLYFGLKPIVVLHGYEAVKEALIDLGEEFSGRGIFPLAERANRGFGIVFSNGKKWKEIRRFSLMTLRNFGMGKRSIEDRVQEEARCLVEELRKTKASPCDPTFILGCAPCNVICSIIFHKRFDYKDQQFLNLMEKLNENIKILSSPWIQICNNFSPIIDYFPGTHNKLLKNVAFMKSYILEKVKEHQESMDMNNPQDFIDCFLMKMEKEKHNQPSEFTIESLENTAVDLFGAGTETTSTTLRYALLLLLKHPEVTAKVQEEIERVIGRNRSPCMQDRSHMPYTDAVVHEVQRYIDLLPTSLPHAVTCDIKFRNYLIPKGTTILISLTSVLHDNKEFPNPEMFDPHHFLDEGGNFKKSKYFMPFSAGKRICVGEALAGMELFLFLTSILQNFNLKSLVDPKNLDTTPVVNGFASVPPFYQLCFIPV

Chain of Cytochrome P450 2D6 (P10635 whole entry): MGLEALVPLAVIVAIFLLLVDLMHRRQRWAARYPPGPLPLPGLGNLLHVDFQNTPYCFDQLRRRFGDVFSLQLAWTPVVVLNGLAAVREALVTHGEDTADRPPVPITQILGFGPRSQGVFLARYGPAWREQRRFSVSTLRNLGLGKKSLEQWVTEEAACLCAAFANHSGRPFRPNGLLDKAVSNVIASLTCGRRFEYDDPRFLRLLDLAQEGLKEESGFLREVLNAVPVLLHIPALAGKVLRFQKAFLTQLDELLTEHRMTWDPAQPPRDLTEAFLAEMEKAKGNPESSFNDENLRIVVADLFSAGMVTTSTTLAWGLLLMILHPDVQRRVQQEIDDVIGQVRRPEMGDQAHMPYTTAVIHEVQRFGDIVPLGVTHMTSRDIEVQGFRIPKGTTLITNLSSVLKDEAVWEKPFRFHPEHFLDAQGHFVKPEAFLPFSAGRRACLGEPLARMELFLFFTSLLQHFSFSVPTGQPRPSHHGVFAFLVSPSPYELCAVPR

SMILES | Activity (Rattus norvegicus [1]) [%] | Cave (Rattus norvegicus [2]) [nM] | bioavailability [3] [%] | IC50 [4] [nM] | inhibition at 1.5 h, 1 µM (CYP19 (aromatase)) [%] | other results
Fc1ccc(-c2ccccc2[C@H]2CCCCc3cncn32)cc1 | 73 | 152 | 8 | 2 |  | 
c1ccc(-c2ccccc2[C@H]2CCCCc3cncn32)cc1 | 27 | 4 | < 1 | 2 |  | 
N#Cc1ccc([C@H]2CCCCc3cncn32)c(F)c1 | 69 |  |  | 42 |  | IC50 [5]: 3.2 nM; IC50 (Aromatase): 1100 nM; IC50 [6]: 7.2 nM
N#Cc1ccc([C@H]2CCCCc3cncn32)c(Cl)c1 |  |  |  | 16 | 100 | 
COc1cc(C#N)ccc1[C@H]1CCCCc2cncn21 |  |  |  | 520 |  | 
COC(=O)[C@]1(c2ccc(C#N)cc2Cl)CCc2cncn21 | 81 | 6 | 1 | 17 |  | IC50 (Aromatase): 50 nM
COC(=O)[C@]1(c2ccc(C#N)cc2OC)CCc2cncn21 |  |  |  | 3 |  | 
COC(=O)[C@]1(c2ccc(C#N)cc2F)CCc2cncn21 |  |  |  | 351 |  | 
N#Cc1ccc([C@@]2(C(=O)OCc3ccc(F)cc3)CCc3cncn32)c(Cl)c1 |  |  |  | 1.5 | 95 | IC50 [5]: 3.8 nM; IC50 [6]: < 0.1 nM
COc1cc(C#N)ccc1[C@@]1(C(=O)N(C)Cc2ccc(F)cc2)CCc2cncn21 | 35 | 15 | 8 | 5 | 45 | 
c1ccc(-c2ccccc2[C@H]2CCc3cncn32)cc1 |  |  |  | 441 |  | 
Fc1ccc(-c2ccccc2[C@H]2CCc3cncn32)cc1 |  |  |  | 140 |  | 
N#Cc1ccc([C@H]2CCc3cncn32)c(Cl)c1 | 51 | 152 | 59 | 13 |  | 
COc1cc(C#N)ccc1[C@H]1CCc2cncn21 | 50 | 33 | 18 | 5 | 80 | 
Cc1cc(C#N)ccc1[C@H]1CCc2cncn21 |  |  |  | 8 | 87 | IC50 [5]: 0.9 nM; IC50 [7]: 24 nM; IC50 [8]: 386 nM; IC50 [6]: 1.5 nM
N#Cc1ccc([C@H]2CCc3cncn32)c(Br)c1 |  |  |  | 10 | 47 | 
N#Cc1ccc([C@H]2CCCc3cncn32)c(-c2ccccc2)c1 |  |  |  | 56 |  | 
c1ccc(-c2ccccc2[C@H]2CCCc3cncn32)cc1 |  |  |  | 37 |  | 
N#Cc1ccc([C@H]2CCCc3cncn32)c(F)c1 |  |  |  | 87 | 20 | 
N#Cc1ccc([C@H]2CCCCc3cncn32)c(-c2ccc(F)cc2)c1 | 66 | 6 | 1 | 1 |  | IC50 [5]: 0.4 nM; IC50 [7]: 1 nM; IC50 [8]: 0.3 nM; IC50 [6]: 0.3 nM
N#Cc1ccc(C2CCCc3cncn32)c(Cl)c1 (racemic) |  |  |  | 792 | 99 | 
Cc1cc(C#N)ccc1C1CCCc2cncn21 (racemic) |  |  |  | 464 | 100 | 
COc1cc(C#N)ccc1C1CCCc2cncn21 (racemic) |  |  |  | 390 | 100 | 
N#Cc1ccc([C@H]2CCc3cncn32)c(F)c1 [OSILODROSTAT] | 65 | 377 | 42 |  |  | IC50 (Cytochrome P450 2D6): > 10000 nM; IC50 [7]: 111 nM; IC50 (Cytochrome P450 2C9): > 10000 nM
